Only some compounds are listed: those with a hit (about 3.7% of all), similar ones and a draw of the others.
RBBP9 inhibitor = human RBBP9 inhibitors, primary screen, biochemical, fluorescence polarization, FP-Rh probe, HTS; recombinant RBBP9; inhibition, % at 7.94 µM; actives 0.2% (n = 220,000); AID 1515, 2009;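 active = inhibition above the campaign mean of all tested compounds plus 3 SD, cut at about 14% in these data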;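 also: plate controls were DMSO wells with RBBP9 for no effect and wells lacking RBBP9 protein for full effect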
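Test system: recombinant human RBBP9. Quantity: 2.5 µM RBBP9 dispensing solution, before mixing. Detection: FP readout at 525/598 nm. Reagent: Serine-hydrolase probe FP-Rh, 375 nM pre-mixing. Measure: % inhibition. Control set: DMSO-treated enzyme wells and wells lacking RBBP9. Buffer or medium: Tris-NaCl-Pluronic buffer, pH 8.0. Times: preincubation 30 min plus labeling 45 min at 25 °C.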
14-3-3 Bad PPI = inhibitors of 14-3-3 zeta/Bad binding, primary screen, biochemical, TR-FRET, bovine 14-3-3 zeta. TR-FRET 14-3-3zeta/Dy647-pBad peptide displacement, 1 h. actives 0.71% (n = 220,000). 14-3-3 protein zeta/delta (Bos taurus), P63103. inhibition, % at 21.7 µM;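 active = inhibition above about 70%, limit read from the data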;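 also: 0% = full 14-3-3 plus peptide FRET controls and 100% = background without 14-3-3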
EBV gp42 block = Epstein-Barr virus gp42 inhibitors, primary screen, biochemical, uHTS, fluorescence polarization; actives 0.42% (n = 220,000); inhibition, % (tested at 21.74 µM); Fluorescence polarization binding assay, mP read-out; AID 1085, 2008; Glycoprotein 42 (Epstein-Barr virus (strain AG876)), Q1HVG2; in the data active = inhibition above about 50%
eIF4E-4G inh = eIF4E–eIF4G protein interaction inhibitors, primary screen, biochemical, uHTS, TR-FRET, eIF4GI fragment. inhibition, % at 21.7 µM. actives 0.37% (n = 220,000). TR-FRET eIF4E-eIF4GI(517-606) binding, 2 h. Eukaryotic translation initiation factor 4E (Mus musculus) + Eukaryotic translation …;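 also: 0% = full FRET control wells and 100% = background wells lacking eIF4GI fragment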
WT yeast gro inh = growth inhibition of WT strain, primary screen, mitochondrial fusion inhibitor project, WT and mutant strains, chemical genetic. mitochondrial fusion phenotypic screen. inhibition, % at 10 µM. actives 2.1% (n = 190,000). AID 1362, 2008; in the data active = inhibition above about 58%; tested in S. cerevisiae
NCF1 inh = p47phox/p22phox peptide binding inhibitors, primary screen, biochemical, uHTS, NADPH oxidase regulatory subunit; inhibition, % at 24.7 µM; AID 1274, 2008; actives 0.53% (n = 220,000); fluorescence polarization, 2 h;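 also: 0% = p47phox with labelled peptide and 100% = labelled peptide alone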
* marks the source's active call; other numbers are inactive results.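 The calls were made as follows, unless noted: active = inhibition above about 30% (limit read from the data); inactive = the rest.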

How did O=C(NCc1ccccc1Cl)c1cnccn1 do in these assays?
RBBP9 inhibitor: -4.8; 14-3-3 Bad PPI: 1.1; EBV gp42 block: -15.2; eIF4E-4G inh: 4.8; WT yeast gro inh: 74.9*; NCF1 inh: -7.6

How did CC(C)(CO)C(O)C(=O)NCCC#N (configuration not stated) do in these assays?
RBBP9 inhibitor: 2.4; 14-3-3 Bad PPI: -5.7; EBV gp42 block: -14.9; eIF4E-4G inh: 2.7; WT yeast gro inh: -5.3; NCF1 inh: 11.4

Results for Cc1[nH]c2ccc(F)cc2c1CCN(Cc1ccco1)C(=S)NC(C)(C)C ?
RBBP9 inhibitor: -3.5; 14-3-3 Bad PPI: 1.1; EBV gp42 block: -1.8; eIF4E-4G inh: -1.2; WT yeast gro inh: 66.8*; NCF1 inh: -22.1

How did Cc1cccc(NC(=O)c2ccc(COc3ccc4ccccc4c3)o2)n1 do in these assays?
RBBP9 inhibitor: -6.2; 14-3-3 Bad PPI: -8.7; EBV gp42 block: -5.4; eIF4E-4G inh: -0.3; WT yeast gro inh: 36.3; NCF1 inh: -22.9

What do the screens show for `NC(=O)c1cc(Cc2ccccc2)sc1NC(=O)c1ccco1`?
RBBP9 inhibitor: -9.1; 14-3-3 Bad PPI: 5.2; EBV gp42 block: -9.5; eIF4E-4G inh: 20.5; WT yeast gro inh: 72.3*; NCF1 inh: -9.3

How did COc1ccc(/C=N/Nc2c(Cl)cc(Cl)cc2Cl)cc1CN1CCOCC1 do in these assays?
RBBP9 inhibitor: -5.6; 14-3-3 Bad PPI: -23.5; EBV gp42 block: -23.4; eIF4E-4G inh: 0.5; WT yeast gro inh: 29.2; NCF1 inh: -3.0

How did CC1(CCc2ccccc2)NC(=S)N(c2ccc(Cl)cc2)N1 (configuration not stated) do in these assays?
RBBP9 inhibitor: -8.6; 14-3-3 Bad PPI: 6.6; EBV gp42 block: 15.2; eIF4E-4G inh: -0.3; WT yeast gro inh: 58.9*; NCF1 inh: -8.2

How did CC(=O)Nc1ncc(Cc2cc(Cl)ccc2Cl)s1 do in these assays?
RBBP9 inhibitor: -1.4; 14-3-3 Bad PPI: 10.8; EBV gp42 block: -3.9; eIF4E-4G inh: 2.0; WT yeast gro inh: 76.5*; NCF1 inh: -0.5

What do the screens show for `COc1ccc(C)cc1S(=O)(=O)Nc1ccc(F)cc1`?
RBBP9 inhibitor: -0.6; 14-3-3 Bad PPI: 14.1; EBV gp42 block: -6.0; eIF4E-4G inh: -0.3; WT yeast gro inh: 62.4*; NCF1 inh: 2.8

How did COc1ccc(CCN2C(=NC(=O)C(C)C)SC3CS(=O)(=O)CC32)cc1 (configuration not stated) do in these assays?
RBBP9 inhibitor: -8.5; 14-3-3 Bad PPI: 3.9; EBV gp42 block: 2.6; eIF4E-4G inh: -3.1; NCF1 inh: -2.2

Results for N#CC(c1nc2ccccc2nc1N1CCCC1)S(=O)(=O)c1ccccc1 (configuration not stated) ?
RBBP9 inhibitor: 7.0; 14-3-3 Bad PPI: 36.7; EBV gp42 block: 102.5*; eIF4E-4G inh: 1.0; WT yeast gro inh: 7.8; NCF1 inh: 3.1

Results for CC1(C)CC(=O)c2c(O)cc(OCc3ccc([N+](=O)[O-])cc3)cc2O1 ?
RBBP9 inhibitor: -9.5; 14-3-3 Bad PPI: -4.2; EBV gp42 block: -12.4; eIF4E-4G inh: -3.4; WT yeast gro inh: 82.8*; NCF1 inh: -5.2

Results for CCC1(c2ccccc2)NC(=S)N(c2ccc(C)c(C)c2)N1 (configuration not stated) ?
RBBP9 inhibitor: -9.4; 14-3-3 Bad PPI: -2.3; EBV gp42 block: -0.5; eIF4E-4G inh: 51.8*; WT yeast gro inh: 68.6*; NCF1 inh: -12.6

How did O=C(NCC1OCCc2ccccc21)c1cc(COc2c(F)cccc2F)on1 (configuration not stated) do in these assays?
RBBP9 inhibitor: -8.6; 14-3-3 Bad PPI: 26.6; EBV gp42 block: 13.5; eIF4E-4G inh: 5.7; WT yeast gro inh: 12.4; NCF1 inh: -5.8

How did COc1ccc(NC(=O)CN2CCN(Cc3ccc4c(c3)OCO4)CC2)cc1OC do in these assays?
RBBP9 inhibitor: -3.7; 14-3-3 Bad PPI: 61.5; EBV gp42 block: 5.4; eIF4E-4G inh: -2.3; WT yeast gro inh: -5.8; NCF1 inh: 4.8

How did N#Cc1c(-c2cccnc2)c2c([nH]c1=S)CCCC2 do in these assays?
RBBP9 inhibitor: -0.7; 14-3-3 Bad PPI: 13.9; EBV gp42 block: -20.2; eIF4E-4G inh: -3.4; WT yeast gro inh: 90.5*; NCF1 inh: 33.4*

What do the screens show for `CCOC(=O)c1c(CSc2nc(C)cc(C)c2C#N)n(C)c2cc(Br)c(OC(C)=O)cc12`?
RBBP9 inhibitor: -7.0; 14-3-3 Bad PPI: -24.5; EBV gp42 block: -8.7; eIF4E-4G inh: 5.0; WT yeast gro inh: -7.9; NCF1 inh: -11.9

What do the screens show for `CSC1=NSC2=NC(=O)/C(=C\c3cccs3)C(=N)N12`?
RBBP9 inhibitor: -2.5; 14-3-3 Bad PPI: 13.9; EBV gp42 block: 1.6; eIF4E-4G inh: 6.2; WT yeast gro inh: 22.7; NCF1 inh: -17.9

What do the screens show for `COC(=O)c1ccc(-c2ccco2)n1Cc1cccc(C)c1`?
RBBP9 inhibitor: 0.6; 14-3-3 Bad PPI: -16.4; EBV gp42 block: -7.3; eIF4E-4G inh: 3.6; WT yeast gro inh: 63.6*; NCF1 inh: -27.8

Results for CC(C)(C)c1ccc(C(=O)CC(=O)c2cc(Cl)ccc2O)cc1 ?
RBBP9 inhibitor: 2.9; 14-3-3 Bad PPI: -7.5; EBV gp42 block: -34.0; eIF4E-4G inh: -7.5; WT yeast gro inh: 64.8*; NCF1 inh: -23.1

How did O=C(c1cccc(S(=O)(=O)N2CCc3ccccc32)c1)N1CCN(c2ccccn2)CC1 do in these assays?
RBBP9 inhibitor: 3.9; 14-3-3 Bad PPI: -2.2; EBV gp42 block: 0.3; eIF4E-4G inh: -0.4; WT yeast gro inh: -7.4; NCF1 inh: -3.0

Results for CCCCN(C)CCCNC(=O)/C=C1\Sc2ccccc2NC1=O ?
RBBP9 inhibitor: 2.0; 14-3-3 Bad PPI: -13.9; EBV gp42 block: -16.2; eIF4E-4G inh: -2.4; WT yeast gro inh: -4.0; NCF1 inh: -0.9

Results for c1csc(-c2csc3nc(CN4CCOCC4)nc(NCc4ccc5c(c4)OCO5)c23)c1 ?
RBBP9 inhibitor: -6.0; 14-3-3 Bad PPI: -5.9; EBV gp42 block: 3.8; eIF4E-4G inh: -1.1; WT yeast gro inh: 63.7*; NCF1 inh: -3.6

How did CCNC(=O)n1cc(-n2cncn2)c(-c2ccccc2)n1 do in these assays?
RBBP9 inhibitor: -4.8; 14-3-3 Bad PPI: -13.2; EBV gp42 block: 1.6; eIF4E-4G inh: 2.2; WT yeast gro inh: 6.3; NCF1 inh: -12.8

How did C#CCOCCOCCOCCNc1nc(N2CCOCC2)nc(N2CCN(C(=O)[C@H](Cc3cc4ccccc4[nH]3)n3cc([C@@H](N)C(C)CC)nn3)CC2)n1 (some centres not stated) do in these assays?
RBBP9 inhibitor: -6.2; 14-3-3 Bad PPI: 5.7; EBV gp42 block: -13.6; eIF4E-4G inh: 2.2; WT yeast gro inh: -8.0; NCF1 inh: 1.2

What do the screens show for `O=C(NCc1cccnc1)c1cc(-c2cccs2)on1`?
RBBP9 inhibitor: 4.3; 14-3-3 Bad PPI: 3.8; EBV gp42 block: -11.6; eIF4E-4G inh: -1.9; WT yeast gro inh: 5.0; NCF1 inh: 137.6*

Screening data deposited in PubChem BioAssay by several laboratories.
